Numbering of substitutions follows the chain as printed.
Legend:
Conditions in all cases: stereoisomer not certain
[1] = biological target: T1, UniProt Q7TR71
T1 sequence (whole entry): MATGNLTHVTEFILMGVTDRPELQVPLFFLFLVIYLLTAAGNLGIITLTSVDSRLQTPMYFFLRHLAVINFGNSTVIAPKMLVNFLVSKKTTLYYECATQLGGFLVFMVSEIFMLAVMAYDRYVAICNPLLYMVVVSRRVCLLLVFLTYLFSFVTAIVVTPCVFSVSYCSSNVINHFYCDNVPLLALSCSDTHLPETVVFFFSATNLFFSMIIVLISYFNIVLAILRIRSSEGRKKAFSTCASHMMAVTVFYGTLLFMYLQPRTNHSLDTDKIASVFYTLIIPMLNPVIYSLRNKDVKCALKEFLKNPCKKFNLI
Method in brief: (§1)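 Transient luciferase assays in mammalian cell lines were common, though methods varied by source. The values come from published papers and their supplementary material, with extra details from the original authors when needed. Responsive refers to a measured signal the original authors judged statistically different from baseline, and non-responsive (inactive) to the remainder.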

[2] = biological target: T2, UniProt Q7TR79
T2 sequence (whole entry): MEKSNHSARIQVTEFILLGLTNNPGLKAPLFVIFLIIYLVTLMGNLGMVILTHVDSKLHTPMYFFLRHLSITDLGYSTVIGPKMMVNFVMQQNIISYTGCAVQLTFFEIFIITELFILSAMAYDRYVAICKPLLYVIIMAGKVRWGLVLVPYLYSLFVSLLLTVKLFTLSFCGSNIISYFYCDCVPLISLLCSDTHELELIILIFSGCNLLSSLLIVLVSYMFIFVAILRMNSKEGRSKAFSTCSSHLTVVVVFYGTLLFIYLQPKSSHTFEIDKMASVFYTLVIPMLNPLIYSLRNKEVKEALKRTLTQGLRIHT
Method in brief: as §1

[3] = biological target: T3, UniProt Q7TRA3
T3 sequence (whole entry): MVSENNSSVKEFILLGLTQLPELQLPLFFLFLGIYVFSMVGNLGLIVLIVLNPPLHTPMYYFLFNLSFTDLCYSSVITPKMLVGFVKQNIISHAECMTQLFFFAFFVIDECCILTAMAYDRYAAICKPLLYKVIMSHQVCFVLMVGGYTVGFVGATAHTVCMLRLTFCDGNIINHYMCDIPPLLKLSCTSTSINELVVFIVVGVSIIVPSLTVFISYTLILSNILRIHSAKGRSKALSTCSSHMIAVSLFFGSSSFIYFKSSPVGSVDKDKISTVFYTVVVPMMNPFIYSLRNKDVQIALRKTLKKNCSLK
Method in brief: as §1

[4] = biological target: T4, UniProt Q7TRE4
T4 sequence (whole entry): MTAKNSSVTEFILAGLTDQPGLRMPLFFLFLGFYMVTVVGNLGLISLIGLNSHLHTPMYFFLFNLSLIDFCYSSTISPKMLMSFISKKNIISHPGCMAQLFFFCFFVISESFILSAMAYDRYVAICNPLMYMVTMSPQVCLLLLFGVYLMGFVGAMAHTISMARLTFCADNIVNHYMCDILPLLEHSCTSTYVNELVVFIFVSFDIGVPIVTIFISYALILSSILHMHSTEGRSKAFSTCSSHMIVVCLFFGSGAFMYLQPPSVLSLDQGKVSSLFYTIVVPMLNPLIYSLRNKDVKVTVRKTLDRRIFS
Method in brief: as §1

[5] = biological target: T5, UniProt Q7TRW1
T5 sequence (whole entry): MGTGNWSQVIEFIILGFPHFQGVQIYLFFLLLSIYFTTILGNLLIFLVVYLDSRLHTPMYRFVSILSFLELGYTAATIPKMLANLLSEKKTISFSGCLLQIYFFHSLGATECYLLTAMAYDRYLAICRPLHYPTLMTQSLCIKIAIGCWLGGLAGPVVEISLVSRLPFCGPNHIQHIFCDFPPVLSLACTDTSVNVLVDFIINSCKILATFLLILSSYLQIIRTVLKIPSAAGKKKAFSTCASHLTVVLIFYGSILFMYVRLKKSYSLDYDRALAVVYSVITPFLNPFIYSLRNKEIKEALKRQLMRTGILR
Method in brief: as §1

[6] = biological target: T6, UniProt Q7TRX0
T6 sequence (whole entry): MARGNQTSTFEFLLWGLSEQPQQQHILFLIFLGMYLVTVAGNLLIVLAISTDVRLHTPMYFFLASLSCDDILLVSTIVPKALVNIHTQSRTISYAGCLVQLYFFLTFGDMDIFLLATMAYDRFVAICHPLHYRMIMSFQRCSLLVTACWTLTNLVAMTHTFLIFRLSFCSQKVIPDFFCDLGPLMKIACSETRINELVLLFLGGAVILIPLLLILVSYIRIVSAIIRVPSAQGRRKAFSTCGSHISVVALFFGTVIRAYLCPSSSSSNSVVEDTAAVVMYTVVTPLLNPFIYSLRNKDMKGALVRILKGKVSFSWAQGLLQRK
Method in brief: as §1

[7] = biological target: T7, UniProt Q8VEU7
T7 sequence (whole entry): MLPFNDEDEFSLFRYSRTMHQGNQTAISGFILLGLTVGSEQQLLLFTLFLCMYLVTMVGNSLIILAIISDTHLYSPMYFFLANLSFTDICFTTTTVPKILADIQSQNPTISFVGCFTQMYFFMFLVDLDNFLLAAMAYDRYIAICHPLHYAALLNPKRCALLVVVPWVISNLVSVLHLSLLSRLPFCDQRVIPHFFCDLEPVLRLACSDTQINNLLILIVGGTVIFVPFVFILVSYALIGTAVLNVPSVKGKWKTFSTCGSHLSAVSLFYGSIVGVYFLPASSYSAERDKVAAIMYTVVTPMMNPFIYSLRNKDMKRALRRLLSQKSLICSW
Method in brief: as §1

[8] = biological target: T8, UniProt Q8VF05
T8 sequence (whole entry): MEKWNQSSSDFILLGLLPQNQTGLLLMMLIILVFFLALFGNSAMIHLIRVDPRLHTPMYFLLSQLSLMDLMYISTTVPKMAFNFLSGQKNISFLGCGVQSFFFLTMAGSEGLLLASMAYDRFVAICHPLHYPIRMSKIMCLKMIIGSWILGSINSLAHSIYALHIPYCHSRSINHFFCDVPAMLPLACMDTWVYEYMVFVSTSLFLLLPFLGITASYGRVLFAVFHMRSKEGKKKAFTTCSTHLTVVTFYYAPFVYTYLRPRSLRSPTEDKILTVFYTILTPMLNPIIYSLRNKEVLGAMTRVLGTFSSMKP
Method in brief: as §1

[9] = biological target: T9, UniProt Q7TRA1
T9 sequence (whole entry): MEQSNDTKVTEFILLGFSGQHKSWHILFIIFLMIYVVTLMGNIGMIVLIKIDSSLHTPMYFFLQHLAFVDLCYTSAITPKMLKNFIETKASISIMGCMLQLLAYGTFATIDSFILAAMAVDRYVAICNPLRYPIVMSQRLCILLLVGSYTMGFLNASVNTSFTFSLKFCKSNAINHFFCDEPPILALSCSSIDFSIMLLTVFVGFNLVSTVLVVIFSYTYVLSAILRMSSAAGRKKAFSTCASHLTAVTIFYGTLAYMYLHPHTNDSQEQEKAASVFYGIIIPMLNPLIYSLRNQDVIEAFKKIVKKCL
Method in brief: as §1

[10] = biological target: T10, UniProt Q7TRA2
T10 sequence (whole entry): T9 sequence (whole entry) with S18A, I86T, I94F, M95I, S112C, V208L, T219I, V221I, V305A
Method in brief: as §1

[11] = biological target: T11, UniProt Q7TRM0
T11 sequence (whole entry): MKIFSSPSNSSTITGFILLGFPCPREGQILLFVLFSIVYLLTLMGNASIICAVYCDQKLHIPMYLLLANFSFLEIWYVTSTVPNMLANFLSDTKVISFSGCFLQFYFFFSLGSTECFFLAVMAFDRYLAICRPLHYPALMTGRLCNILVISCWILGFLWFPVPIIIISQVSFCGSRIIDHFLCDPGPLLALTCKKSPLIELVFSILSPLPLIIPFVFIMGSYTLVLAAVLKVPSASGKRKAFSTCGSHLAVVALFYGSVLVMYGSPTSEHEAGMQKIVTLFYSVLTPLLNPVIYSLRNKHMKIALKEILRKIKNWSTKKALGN
Method in brief: as §1

[12] = biological target: T12, UniProt Q7TRN9
T12 sequence (whole entry): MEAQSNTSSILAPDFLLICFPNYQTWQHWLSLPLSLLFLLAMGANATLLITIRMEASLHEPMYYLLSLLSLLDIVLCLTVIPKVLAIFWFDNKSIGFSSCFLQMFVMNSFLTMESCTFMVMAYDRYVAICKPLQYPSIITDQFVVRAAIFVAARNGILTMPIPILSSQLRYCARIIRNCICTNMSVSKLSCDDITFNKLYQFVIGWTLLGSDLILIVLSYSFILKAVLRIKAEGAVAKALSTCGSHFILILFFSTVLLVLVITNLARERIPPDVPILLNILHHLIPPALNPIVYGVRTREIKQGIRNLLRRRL
Method in brief: as §1

[13] = biological target: UniProt Q7TRR7
Chain of UniProt Q7TRR7 (Q7TRR7 as listed by the source): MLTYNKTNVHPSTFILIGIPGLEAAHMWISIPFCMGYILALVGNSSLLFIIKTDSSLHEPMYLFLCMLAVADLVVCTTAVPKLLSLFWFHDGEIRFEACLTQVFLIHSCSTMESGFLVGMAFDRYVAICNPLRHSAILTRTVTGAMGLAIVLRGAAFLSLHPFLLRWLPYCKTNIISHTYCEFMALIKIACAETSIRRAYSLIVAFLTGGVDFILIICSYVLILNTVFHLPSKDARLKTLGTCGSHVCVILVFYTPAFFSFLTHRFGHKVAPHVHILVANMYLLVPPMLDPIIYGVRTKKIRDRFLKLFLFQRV
Method in brief: as §1

[14] = biological target: T13, UniProt Q7TRR8
T13 sequence (whole entry): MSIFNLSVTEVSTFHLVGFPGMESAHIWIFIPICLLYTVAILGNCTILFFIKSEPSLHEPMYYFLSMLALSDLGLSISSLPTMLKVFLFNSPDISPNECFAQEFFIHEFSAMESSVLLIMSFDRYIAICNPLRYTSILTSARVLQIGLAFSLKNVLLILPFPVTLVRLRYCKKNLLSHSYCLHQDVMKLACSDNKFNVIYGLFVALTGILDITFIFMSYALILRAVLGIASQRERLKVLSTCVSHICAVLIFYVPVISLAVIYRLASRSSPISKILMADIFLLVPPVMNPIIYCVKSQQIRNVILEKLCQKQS
Method in brief: as §1
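Further: active if original authors judged signal statistically different from baseline.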

SMILES	odorant receptor agonist call [1]	odorant receptor agonist call [2]	odorant receptor agonist call [3]	odorant receptor agonist call [4]	odorant receptor agonist call [5]	odorant receptor agonist call [6]	odorant receptor agonist call [7]	odorant receptor agonist call [8]	odorant receptor agonist call [9]	odorant receptor agonist call [10]	odorant receptor agonist call [11]	odorant receptor agonist call [12]	odorant receptor agonist call [13]	odorant receptor agonist call [14]
CCCCCC(=O)CC	inactive	inactive	inactive	inactive	inactive	active	inactive	active						
CCCCCOC(=O)CCCCC	inactive	inactive	inactive	inactive	inactive	inactive	inactive	inactive						
CC(C)=CCCC(C)=CCO	inactive	inactive	inactive	inactive	inactive	inactive	inactive	inactive						
CCCCCCOC(C)=O	inactive	inactive	inactive	inactive	inactive	inactive	inactive	inactive						
CCCCCCCCC(=O)O	inactive	inactive	inactive	inactive	inactive	inactive	inactive	inactive	active	active	inactive	active	inactive	active
CCCCCCCCCC(=O)[O-].[H+]	inactive	inactive	inactive	inactive	inactive	inactive	inactive	inactive						
CCC(=O)O	inactive	inactive	inactive	inactive	inactive	inactive	inactive	inactive						
CCCCCCCCS	inactive	inactive	inactive	inactive	inactive	inactive	inactive	inactive						
O=C(c1ccccc1)c1ccccc1	inactive	inactive	active	inactive	inactive	inactive	inactive	inactive						
CCCCOC=O	inactive	inactive	inactive	inactive	inactive	inactive	inactive	inactive						
CCCCCC=O	inactive	inactive	inactive	inactive	inactive	inactive	inactive	active						
CCCCC(=O)CC	inactive	inactive	inactive	inactive	inactive	inactive	inactive	active						
CCCCCCO	inactive	inactive	inactive	inactive	inactive	inactive	inactive	inactive				inactive		inactive
